Screening data as filed in PubChem BioAssay.
This is a sample that favours compounds with a hit; in the whole collection about 1.1% have one here.
Pemphigus Ab inh – inhibitors of pemphigus antibody binding to human desmoglein-3; binding (percent of control), % at 10 µM; actives 0.48% (n = 310,000); AID 588358; DSG3-coupled beads, scFv-anti-DSG3-GFP binding, flow cytometry; stronger effect = lower value; P32926;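 active means binding more than 3 SD below its plate's average and above zero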;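 further: hits lower antibody fragment binding to DSG3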
Arr AP2 block – blocks beta-arrestin peptide binding to AP2 adaptin; AID 504490; actives 0.31% (n = 340,000); FITC-arrestin peptide / GST-AP2 beads, flow cytometry; AP2 beta2 appendage carries R879A mutation; inhibition, % at 10 µM;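 active means inhibition above a set limit, near 3 SD of compounds lacking own fluorescence, cut at about 54% in these data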;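 further: plate controls were DMSO wells for no effect and 5 µM unlabelled arrestin peptide for full effect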
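test system = AP2 appendage R879A on GSH beads | buffer or medium = PBS plus Tween 20 (0.05%) and BSA (0.1%) | incubation = 12 min plus 1 h, RT | detection = bead flow cytometry, FITC channel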
Avidin fluor – avidin bead compound fluorescence profile; Avidin beads, compound fluorescence 488/530 nm, flow cytometry; stronger effect = higher value; fluorescence (KMESF) at 10 µM; actives 0.38% (n = 220,000); AID 1775; in the data active means fluorescence above about 47
GSH bead fluor – GSH bead compound fluorescence profile; fluorescence (KMESF) at 10 µM; AID 1776; GSH beads flow cytometry, compound fluorescence 488/530 nm; stronger effect = higher value; actives 0.25% (n = 190,000); in the data active means fluorescence above about 89;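 further: glutathione beads carrying GST-tagged Bcl family fusion proteins plus one bare bead set; values are compound well signal with DMSO vehicle wells as background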
Arr AP2 CP1 – human beta-arrestin and AP2 interaction inhibition, cherry pick; shares compounds with Arr AP2 block; actives 2% (n = 1,300); inhibition, % at 10 µM; GST-AP2 beads, FITC arrestin peptide binding, flow cytometry; GST-fused beta2-adaptin appendage, R879A mutant;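 active means inhibition above a set limit, roughly 3 SD of non-fluorescent compound noise, cut at about 38% in these data; inactive means inhibition at or below that limit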;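 further: loss of bead fluorescence from 50 nM FITC arrestin peptide bound to appendage; 0% = negative control wells and 100% = excess unlabelled arrestin peptide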
GST GSH counter – GST-GSH bead binding interference, counter-screen; shares compounds with Arr AP2 block; GST-fluorescein binding to GSH beads, fluorescence; inhibition, % at 10 µM; actives 2% (n = 1,300); AID 588338;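 active means inhibition above 50%, about 3 SD of the inhibition seen with non-fluorescent compounds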;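 further: fluorescein maleimide labelled GST captured on 4 micron glutathione beads; higher means more loss of bead fluorescence from quenching or blocked binding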
Starred values were filed as active, the others as inactive; · = no result given.

SMILES	Pemphigus Ab inh	Arr AP2 block	Avidin fluor	GSH bead fluor	Arr AP2 CP1	GST GSH counter
CC1CCc2c(sc(NC(=O)c3ccco3)c2C(=O)O)C1 (stereo not given)	102	27	·	·	·	·
CCCC(=O)Nc1ccc(NC(=O)c2cc3ccccc3o2)c(OC)c1	102	38	·	·	·	·
Cc1ccc(C(=O)NCC(=O)N(C)CC(=O)Nc2c(Cl)cccc2Cl)s1	100	-8	·	·	·	·
O=C(C[C@H]1C[C@H](C(=O)N2CCCCC2)[C@@]2(CCc3ccccc3)c3[nH]c4cc(-c5ccco5)ccc4c3CCN2C1=O)NCCC1=CCCCC1	94	57*	·	·	-3	-6
Cc1cc(NC(=O)c2ccc(F)cc2F)n(-c2nc3ccccc3[nH]2)n1	93	12	10	46	26	2
COc1cccc(CNC(=O)c2cc(S(=O)(=O)N3CCOCC3)ccc2N2CCCC2)c1	101	-11	·	·	21	7
O=C(COC(=O)c1ccc(F)cc1F)c1ccc[nH]1	103	72*	·	·	-4	2
COc1ccc(C(=O)O)cc1S(=O)(=O)Nc1ccc(Oc2ccccc2)cc1	104	2	·	·	·	·
CC(=O)c1cccc(NC(=O)Cn2cnc(S(=O)(=O)N3CCOCC3)c2)c1	82	-8	·	·	·	·
Cc1csc(SCC(=O)Nc2sccc2C(N)=O)n1	115	13	10	10	·	·
CC(=O)c1ccc(N(C(=O)CS(=O)CC(=O)Nc2ccc(F)cc2)C(C(=O)NC2CCCCC2)c2cccs2)cc1 (stereo not given)	103	23	13	22	·	·
O=C(CSc1ccccc1)N/N=C/c1ccccc1O	101	-1	8	20	·	·
O=C(c1ccc(S(=O)(=O)NCc2ccco2)cc1)N1CCN(Cc2ccccc2)CC1	114	59*	12	11	4	-6
CN(C)c1ccc(CCc2ccc(N)cc2)cc1	123	23	·	·	·	·
COc1cccc(CN2CC(C(=O)NCCCc3ccc(C)cc3)CCC2=O)c1 (stereo not given)	·	2	·	·	-9	1
CN(Cc1ccccc1)C(=O)c1ccc(S(=O)(=O)N(C)c2ccccc2)cc1	102	-9	·	·	·	·
Cc1ccc(NC(=O)Cn2c(O)c(N=NC(N)=S)c3ccccc32)cc1	90	35	·	·	·	·
CCCCOC(=O)CCCN1C(=O)/C(=C2\SC(=S)N(CCCC(=O)OCCCC)C2=O)SC1=S	99	67*	·	·	10	4
CCOC(=O)C1=C(COC(=O)CCOc2cc(C)ccc2C)NC(=O)NC1C (stereo not given)	90	-6	·	·	-3	-9
Cc1ccnn1CCC(=O)N1CCCC(Nc2ccc(F)c(F)c2)C1 (stereo not given)	0.9*	67*	·	·	6	-2
COc1cc(C(=O)O)nc2ccccc12	106	56*	11	77	-10	-2
CN(C)S(=O)(=O)c1ccc(NC(=O)C2CCCN(C(=O)c3ccc(Cl)cc3)C2)cc1 (stereo not given)	119	56*	5	8	-2	-5
CC(=O)Nc1cc2c(cc1C(C)=O)OCCO2	·	0	9	24	·	·
O=c1[nH]c(CO)nc2c1oc1ccccc12	98	73*	4	40	-9	9
COC(=O)c1ccc(C(=O)OC)c(NC(=O)CSc2n[nH]c(N)n2)c1	115	-2	·	·	·	·
SMILES	Pemphigus Ab inh	Arr AP2 block	Avidin fluor	GSH bead fluor	Arr AP2 CP1	GST GSH counter
Cc1ccc(C)c(NC(=O)COC(=O)c2cc3ccccc3oc2=O)c1	106	66*	·	·	2	5
Cc1nccn1Cc1ccccc1	·	8	·	·	·	·
NS(=O)(=O)c1cccc(NC(=O)COC(=O)CCC(=O)c2cccs2)c1	·	19	·	·	·	·
O=C(Nc1ccc(F)cc1)Nc1cnccn1	99	4	·	·	2	-5
CC(C)Oc1ccc(CCNC(=O)C2CCC(=O)N(Cc3cccc(F)c3)C2)cc1 (stereo not given)	104	-5	·	·	11	-1
N#Cc1cccc(C(c2nnnn2C2CCCC2)N2CCC(Cc3ccccc3)CC2)c1 (stereo not given)	79	69*	24	15	-12	0
O=C(NCCCN1CCN(c2cccc(Cl)c2)CC1)C1CCC(=O)N1Cc1ccccc1Cl (stereo not given)	106	4	39	5	6	-11
O=C(Nc1ccccc1Cl)c1ccc(-n2cccn2)c([N+](=O)[O-])c1	106	16	11	14	·	·
CCN(CC)S(=O)(=O)c1cccc(NC(=O)COC(=O)c2cc(=O)c3ccccc3o2)c1	100	16	8	9	·	·
COc1ccc(S(=O)(=O)N2CCOCC2)cc1NC(=O)c1ccncc1	90	2	·	·	-6	-2
COc1ccc(-c2csc(NC(C)c3nc4cc(Cl)c(Cl)cc4n3CCOCCO)n2)cc1 (stereo not given)	104	-1	·	·	·	·
CCOC(=O)/C(C)=N/NC(=O)c1ccc([N+](=O)[O-])cc1	85	-4	11	12	·	·
OC(C#Cc1ccccn1)c1cccs1 (stereo not given)	101	99*	24	19	-6	-1
CCN(CC(=O)Nc1ccc(OC)cc1)C(=O)Cc1cccs1	104	56*	·	·	-3	-5
CCC(C)NC(=O)c1ccc2c(c1)N(Cc1ccccc1)C(=O)CS2 (stereo not given)	114	56*	22	12	-2	-5
COc1cccc(C(=O)Nc2cc3c(cc2N2CCOCC2)n(C)c(=O)n3C)c1	109	8	·	·	6	-5
CC12CN3CC(C)(CN(C1)C3c1ccc(Br)cc1O)C2 (stereo not given)	107	23	8	9	-7	0
CCOC(=O)c1ccccc1NC(=O)c1nc2nccc(C)n2n1	101	98*	8	17	-16	1
CCCn1c(SCC(=O)Nc2ccc(F)c(Cl)c2)nc(O)cc1=O	99	55*	·	·	-7	-6
CCOC(=O)C1=C(COC(=O)CCOc2cccc(C)c2)NC(=O)NC1C (stereo not given)	119	11	·	·	-8	-6
CCOc1cc(C(=O)NCC(=O)N/N=C/c2sccc2C)cc(OCC)c1OCC	107	35	10	18	·	·
COc1ccc(OC)c(NC(=O)CSc2nnc(CCCO)n2-c2ccccc2)c1	96	90*	9	23	-9	-1
Cc1ccc(C(=O)CC(=O)c2cc(Cl)ccc2O)cc1	82	-1	7	47	·	·
O=C1/C(=C\c2ccc(O)c(O)c2)C(c2ccccc2)=NN1c1ccccc1	93	8	9	11	·	·
O=C(Nc1ncccc1O)c1ccc(Oc2ccccc2)cc1	97	17	·	·	·	·
CCOc1ccc(NS(=O)(=O)c2cccc(C(=O)NCC3(N(C)C)CCCCC3)c2)cc1	106	-5	·	·	5	-12
